Measured values reported in ChEMBL document CHEMBL1122273, “5-sulfamoylorthanilic acids, a sulfonamide series with salidiuretic activity” (J Med Chem, 1983).
Activity calls are given as the source filed them. The rule behind the calls is not given here.

Columns and labels:
[1] = system: Canis familiaris; test: Saluretic activity in the dog measured as concentration of Cl - in urinary excretion (2 animals/dose) at (dose 1.56 mg/Kg, po); type: functional, Canis lupus familiaris, Urine
In short: (§1)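 Male beagles trained to the procedures, food withdrawn 24 h before, tap water ad libitum. Bladder emptied by catheter, then 20 mL/kg tap water by stomach tube, plus 4 mL/kg orally at each hourly catheterization up to 8 h. The first 2 h of urine served as control. Compound given orally after the second catheterization. Urine from 1–6 h post-dose pooled; Na⁺ and K⁺ by flame photometry, Cl⁻ argentometrically, in mequiv/kg.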

[2] = system: Canis familiaris; test: Saluretic activity in the dog measured as concentration of K+ in urinary excretion (2 animals/dose) at (dose 1.56 mg/Kg, po); type: functional, Canis lupus familiaris, Urine
In short: (§2)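 Male beagles trained to rest on a table and to accept stomach tube and catheter. Food withdrawn 24 h before, tap water ad libitum. Bladder emptied by catheter, then 20 mL/kg tap water by stomach tube. Catheterized hourly up to 8 h with 4 mL/kg water orally each time; first 2 h urine served as control. Oral dosing after second catheterization. Pooled 1–6 h urine; Na⁺/K⁺ by flame photometry, Cl⁻ argentometrically.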

[3] = system: Canis familiaris; test: Saluretic activity in the dog measured as concentration of Na+ in urinary excretion (2 animals/dose) at (dose 1.56 mg/Kg, po); type: functional, Canis lupus familiaris, Urine; in short: as §2
[4] = species: Rattus norvegicus; test: Saluretic activity in the rat measured as concentration of K+ in urine; type: functional
In short: (§3)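 Rats deprived of food 24 h, water ad libitum, dosed 50 mg/kg by stomach tube as suspension in 2% starch, no extra water load. Groups of three in diuresis funnels; urine over first 5 h collected. Na⁺ and K⁺ by flame photometry, Cl⁻ argentometrically; expressed as mequiv/kg.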

[5] = system: Canis familiaris; test: Diuretic activity in the dog (2 animals/dose) at (dose 1.56 mg/Kg), when administered perorally; type: functional, Canis lupus familiaris, Urine
In short: (§4)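 Trained male beagles, fasted 24 h with tap water ad libitum. Bladder emptied by catheter, then 20 mL/kg tap water by stomach tube, with 4 mL/kg water at each hourly catheterization up to 8 h. The first 2 h of urine served as control. Oral dosing came after the second catheterization, and 1–6 h urine was pooled. Na⁺ and K⁺ were measured by flame photometry, Cl⁻ argentometrically, in mequiv/kg.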

[6] = It is the ratio, measured as saluretic activity in the dog as concentration of Na+ in urinary excretion (dose 1.56 mg/Kg, po) to that of K; type: functional, Urine; in short: as §4
[7] = species: Rattus norvegicus; test: Saluretic activity in the rat measured as concentration of Na+ in urine; type: functional; in short: as §3
[8] = species: Rattus norvegicus; test: Saluretic activity in the rat measured as concentration of chloride in urine; type: functional; in short: as §3
[9] = species: Rattus norvegicus; test: Diuretic activity in the rats, determined by a modified Lipschitz test; type: functional, Urine
In short: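 Modified Lipschitz test: rats deprived of water 24 h, grouped in threes of similar weight in diuresis funnels. Oral dose of 50 mg/kg, suspended in 2% starch solution, by stomach tube.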

[10] = It is the ratio, measured as saluretic activity in the dog as concentration of Cl- in urinary excretion (dose 1.56 mg/Kg, po) to that of (Na+)+(K+); type: functional, Urine; in short: as §4
[11] = system: Canis familiaris; test: Salidiuretic activity on the basis of the 1.56 mg/Kg perorally dog assay; compound was found to be active; type: functional, organism-based; settings: Canis lupus familiaris; Urine
[12] = It is the ratio, measured as saluretic activity in the dog as concentration of Cl- in urinary excretion (dose 1.56 mg/Kg, perorally) to that of (Na+)+(K+); type: functional, Urine; in short: as §4
[13] = system: Rattus norvegicus; test: Salidiuretic activity on the basis of the 50 mg/kg perorally rat assay; NA means inactive; settings: Urine
[14] = system: Canis familiaris; test: Saluretic activity in the dog measured as concentration of Na+ in urinary excretion (2 animals/dose) at (dose 1.56 mg/Kg, perorally); type: functional, Canis lupus familiaris, Urine; in short: as §2
[15] = system: Canis familiaris; test: Saluretic activity in the dog measured as concentration of Cl - in urinary excretion (2 animals/dose) at (dose 1.56 mg/Kg, perorally); type: functional, Canis lupus familiaris, Urine; in short: as §1
[16] = system: Canis familiaris; test: Saluretic activity in the dog measured as concentration of K+ in urinary excretion (2 animals/dose) at (dose 1.56 mg/Kg, perorally); type: functional, Canis lupus familiaris, Urine; in short: as §1
[17] = It is the ratio, measured as saluretic activity in the dog as concentration of Na+ in urinary excretion (dose 1.56 mg/Kg, perorally) to that of K; type: functional, Urine; in short: as §4
[18] = It is the ratio, measured as saluretic activity in the dog as concentration of Cl- in urinary excretion (dose 1.56 mg/Kg, po) to that of (Na++K+); type: functional, Urine; in short: as §4
[19] = system: Canis familiaris; test: Salidiuretic activity on the basis of the 1.56 mg/Kg po dog assay; compound was found to be active; type: functional, organism-based; settings: Canis lupus familiaris; Urine
[20] = system: Rattus norvegicus; test: Salidiuretic activity on the basis of the 50 mg/kg po rat assay; compound was found to be active; type: functional, organism-based; set-up: dose 50 mg/kg; settings: Urine
[21] = system: Canis familiaris; test: Salidiuretic activity on the basis of the 1.56 mg/Kg po dog assay; compound was moderately active; type: functional, organism-based; settings: Canis lupus familiaris; Urine
[22] = system: Rattus norvegicus; test: Salidiuretic activity on the basis of the 50 mg/kg po rat assay; compound was active; type: functional, organism-based; set-up: dose 50 mg/kg; settings: Urine
[23] = system: Rattus norvegicus; test: Salidiuretic activity on the basis of the 50 mg/kg perorally rat assay; compound was found to be highly active; type: functional, organism-based; set-up: dose 50 mg/kg; settings: Urine
[24] = system: Canis familiaris; test: Salidiuretic activity on the basis of the 1.56 mg/Kg perorally dog assay; compound was found to be highly active; type: functional, organism-based; settings: Canis lupus familiaris; Urine

Row | SMILES | Saluretic activity [4] [m equiv 5hr-1 kg-1] | Diuretic activity [5] [ml kg-1 6hr-1] | Saluretic activity [7] [m equiv 5hr-1 kg-1] | Saluretic activity [8] [m equiv 5hr-1 kg-1] | Diuretic activity [9] [mL/kg] | further results
1 | CCCCSc1cc(NCc2ccco2)c(S(=O)(=O)[O-])cc1S(N)(=O)=O.[K+] | 2.2 | 32.8 | 3.6 | 3.6 | 2.5 | Saldiuretic activity [1]: 1.43 m equiv 6hr-1 kg-1; Saldiuretic activity [2]: 0.35 m equiv 6hr-1 kg-1; Saluretic activity [3]: 1.06 m equiv 6hr-1 kg-1; Ratio [6]: 3; Ratio [10]: 1
2 | NS(=O)(=O)c1cc(S(=O)(=O)[O-])c(NCc2ccco2)cc1SC1CCCCC1.[K+] | 0.5 | 32.6 | 1.4 | 1.9 | 0.8 | Saldiuretic activity [1]: 0.32 m equiv 6hr-1 kg-1; Saldiuretic activity [2]: 0.07 m equiv 6hr-1 kg-1; Saluretic activity [3]: 0.27 m equiv 6hr-1 kg-1; Ratio [6]: 3.9; Ratio [10]: 0.95
3 | NS(=O)(=O)c1cc(S(=O)(=O)[O-])c(NCCc2ccco2)cc1Oc1ccccc1.[K+] | 0.7 | 35.2 | 0.6 | 0.9 | 1.2 | Saldiuretic activity [11]: Active; Ratio [12]: 1.1; Diuretic activity [13]: inactive; Saluretic activity [14]: 0.89 m equiv 6hr-1 kg-1; Saldiuretic activity [15]: 1.18 m equiv 6hr-1 kg-1; Saluretic activity [16]: 0.21 m equiv 6hr-1 kg-1; Ratio [17]: 4.2
4 | CCCCS(=O)(=O)c1cc(NCc2ccco2)c(S(=O)(=O)[O-])cc1S(N)(=O)=O.[Na+] | 2.2 | 65.5 | 7.3 | 8.7 | 3.8 | Saldiuretic activity [1]: 5.78 m equiv 6hr-1 kg-1; Saldiuretic activity [2]: 0.97 m equiv 6hr-1 kg-1; Ratio [18]: 1; Saluretic activity [3]: 4.92 m equiv 6hr-1 kg-1; Ratio [6]: 5
5 | CN(c1ccccc1)c1cc(NCCc2ccco2)c(S(=O)(=O)[O-])cc1S(N)(=O)=O.[K+] | 2 | 59.9 | 2.2 | 3.2 | 1.2 | Saldiuretic activity [1]: 5.81 m equiv 6hr-1 kg-1; Saluretic activity [2]: 1.08 m equiv 6hr-1 kg-1; Saluretic activity [3]: 4.7 m equiv 6hr-1 kg-1; Ratio [6]: 4.3; Ratio [10]: 1
6 | N.NS(=O)(=O)c1cc(S(=O)(=O)O)c(NCc2ccccc2)cc1Oc1ccccc1 | 2.2 | 48 | 4.9 | 6.9 | 3 | Ratio [12]: 1.1; Saldiuretic activity [19]: Active; Saldiuretic activity [20]: Active; Saluretic activity [14]: 3.12 m equiv 6hr-1 kg-1; Saldiuretic activity [15]: 3.91 m equiv 6hr-1 kg-1; Saluretic activity [16]: 0.53 m equiv 6hr-1 kg-1; Ratio [17]: 5.9
7 | Cc1ccccc1Nc1cc(NCc2ccco2)c(S(=O)(=O)[O-])cc1S(N)(=O)=O.[Na+] | 1 |  | 0.7 | 0.6 | 0.6 | 
8 | NS(=O)(=O)c1cc(S(=O)(=O)[O-])c(S(=O)(=O)C2CCCCC2)cc1NCc1ccco1.[Na+] | 1.1 |  | 0.4 | 1 | 0.8 | 
9 | NC(N)=NC(=O)c1nc(Cl)c(N)nc1N.NS(=O)(=O)c1cc(S(=O)(=O)O)c(NCc2ccco2)cc1Oc1ccccc1 | 0.3 |  | 3.7 | 2.7 | 1.9 | 
10 | CCN(c1ccccc1)c1cc(NCc2ccco2)c(S(=O)(=O)[O-])cc1S(N)(=O)=O.[Na+] | 1 |  | 0.4 | 0.3 | 0.8 | 
11 | NS(=O)(=O)c1cc(S(=O)(=O)[O-])c(NCc2ccco2)cc1S(=O)(=O)C1CCCCCC1.[Na+] | 2.8 |  | 8.9 | 9.9 | 4 | 
12 | CCCS(=O)(=O)c1cc(NCc2ccco2)c(S(=O)(=O)[O-])cc1S(N)(=O)=O.[Na+] | 1.3 |  | 1.8 | 2.4 | 2.9 | 
13 | CNS(=O)(=O)c1cc(S(=O)(=O)[O-])c(NCc2ccco2)cc1Oc1ccccc1.[K+] | 0.8 |  | 0.8 | 1 | 1.6 | 
14 | NS(=O)(=O)c1cc(S(=O)(=O)[O-])c(NCc2ccco2)cc1S(=O)(=O)CC1CCCCC1.[Na+] | 2.7 |  | 8.8 | 10.7 | 4.6 | 
15 | NS(=O)(=O)c1cc(S(=O)(=O)[O-])c(NCc2ccccc2)cc1S(=O)(=O)C1CCCCC1.[Na+] | 1.7 | 51 | 2 | 1.8 | 0.5 | Saldiuretic activity [1]: 3.94 m equiv 6hr-1 kg-1; Saldiuretic activity [21]: Weak activity; Saluretic activity [2]: 0.56 m equiv 6hr-1 kg-1; Saluretic activity [3]: 3.23 m equiv 6hr-1 kg-1; Ratio [6]: 5.8; Saldiuretic activity [22]: Active; Ratio [10]: 1.05
16 | NS(=O)(=O)c1cc(S(=O)(=O)[O-])c(NCc2ccco2)cc1NCc1ccccc1.[K+] | 0.6 |  | 0.8 | 1.2 | 1 | 
17 | NS(=O)(=O)c1cc(S(=O)(=O)[O-])c(NCc2ccco2)cc1S(=O)(=O)Cc1ccccc1.[K+] | 0.6 |  | 0.8 | 0.7 | 1 | 
18 | NS(=O)(=O)c1cc(S(=O)(=O)O)c(NCc2ccco2)cc1Oc1ccccc1 |  |  |  |  |  | Saldiuretic activity [23]: Active; Saldiuretic activity [24]: Active
19 | Cc1ccc(N(C)c2cc(NCc3ccco3)c(S(=O)(=O)[O-])cc2S(N)(=O)=O)cc1.[Na+] | 1.9 |  | 1.6 | 2.3 | 1.2 | 
